Reference: article PMC3842382 (Journal of medicinal chemistry, 2013)

Assays:
mice [1] = details: cited from earlier work
mice [2] = test: Maximal electroshock seizure; type: in vivo; details: Mus musculus, ip, read-out: MES ED50
mice [3] = test: iv Metrazol test; type: in vivo; details: ip, 25 mg/kg and 81 mg/kg
[4] = test system: Na+ currents in mouse CAD cells; test: Whole-cell patch-clamp electrophysiology of Na+ currents in CAD cells; type: cell-based
[5] = test system: Na+ currents in rat embryonic cortical neurons; test: Whole-cell patch-clamp electrophysiology of Na+ currents in cortical neurons; type: cell-based; details: 20 μM
Summary of the method: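 Cortical neurons from embryonic day 19 rat cortices were cultured 7–10 days in vitro. Whole-cell voltage clamp was run at room temperature in external solution containing 100 mM NaCl, TEA-Cl, CdCl2, NiCl2 and 4-AP (HEPES, pH 7.3), with 20 μM test compound or 0.1% DMSO control. Slow inactivation was read as the fraction of current available at −50 mV. V1/2 and k came from Boltzmann fits to individual recordings, averaged as mean ± SEM.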

[6] = test system: Na+ currents in mouse CAD cells; details: cited from earlier work
mice [7] = details: ip; cited from earlier work
rat = details: oral; cited from earlier work

In the case of `COC[C@@H](NC(C)=O)C(=O)NCc1ccccc1` [Compound 1, Lacosamide], the “anticonvulsant activity in scMet model” value (mice [1]) is listed as “did not display anticonvulsant activity”.

In the case of `Cl.NCc1ccc(-c2ccccc2)cc1` [Compound 2, (Biphenyl-4-yl)methylammonium Chloride], the ED50 (mice [2]) is reported as 30 to 100 mg/kg.

With `Cl.NCc1ccc(-c2cccc(OC(F)(F)F)c2)cc1` [Compound 8, (3′-Trifluoromethoxybiphenyl-4-yl)methylammonium Chloride] the “seizure threshold vs control group” value (mice [3]) was “no statistical difference from the control group”, the “effect on Na+ channel steady-state activation” value [4] was “did not affect” and the “effect on slopes of fast inactivation” value [4] was “not affected”. For the same molecule, the “frequency (use)-dependent inhibition of Na+ currents” value ([4]; 10 μM, 10 Hz) was “did not exhibit”, the “effect on steady-state activation (V1/2 and k)” value [5] was “unchanged” and the “frequency (use)-dependent inhibition of Na+ currents” value [5] was “did not exhibit”. For the same molecule, the “extent of slow inactivation (fraction of current available at −50 mV)” value ([5]; vehicle DMSO 0.41) was 0.17 ± 0.03, the “change in slope values of fast inactivation” value ([5]; vs control) was “no commensurate significant changes” and the “hyperpolarizing shift of V1/2 of steady-state fast inactivation” value ([5]; vs control) was about 15.7 mV.

For `NCc1ccc(OCc2cccc(F)c2)cc1` [Compound 22], the “effect on fast inactivation” value [6] is listed as “affected fast inactivation” and the “frequency (use)-dependent blockage of Na+ currents” value [6] is listed as “displayed frequency (use)-dependent blockage”.

For `CCC1(c2ccccc2)C(=O)NC(=O)NC1=O` [phenobarbital], the “MES ED50” value (mice [7]) is given as 22 [1.0] (15-23) mg/kg and the “MES ED50” value (rat) is given as 9.1 [5.0] (7.6-12) mg/kg.

For `CCCC(CCC)C(=O)O` [valproate], the “MES ED50” value (mice [7]) is listed as 270 [0.25] (250-340) mg/kg and the “MES ED50” value (rat) is listed as 490 [0.5] (350-730) mg/kg.
